Data taken from ChEMBL document CHEMBL2346608, “New annelated thieno[2,3-e][1,2,3]triazolo[1,5-a]pyrimidines, with potent anticancer activity, designed through VLAK protocol” (2013).

Tests used:
Assay type in all cases: functional
HOP-62 = experiment: Antiproliferative activity against human HOP62 cells after 48 hrs by sulforhodamine B assay; conditions: HOP-62, 48 h
Method in brief: (§1)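 Cells grown in RPMI 1640 with 5% FBS and 2 mM L-glutamine, plated at 5000–40,000 cells/well and preincubated 24 h at 37 °C, 5% CO2. Five drug concentrations (10-fold or ½-log dilutions from DMSO stocks) applied for 48 h. TCA-fixed (final 10% adherent, 16% suspension), SRB-stained, A515 read. Growth versus time-zero and control wells gave GI50, TGI, LC50.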

TK-10 = experiment: Antiproliferative activity against human TK10 cells after 48 hrs by sulforhodamine B assay; conditions: TK-10, 48 h
Method in brief: (§2)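 Cells in RPMI 1640 with 5% FBS and 2 mM L-glutamine were seeded at 5000–40,000/well according to doubling time and preincubated 24 h at 37 °C in 5% CO2. Time-zero plates were TCA-fixed when drug was added. Five 10-fold or ½-log dilutions from DMSO stocks were added for 48 h. After SRB staining, A515 was read and GI50 derived from [(Ti−Tz)/(C−Tz)]×100 = 50.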

PC-3 = experiment: Antiproliferative activity against human PC3 cells after 48 hrs by sulforhodamine B assay; conditions: PC-3, 48 h; method in brief: as §1
K562 = experiment: Antiproliferative activity against human K562 cells after 48 hrs by sulforhodamine B assay; conditions: K562, 48 h; method in brief: as §1
SN12C = experiment: Antiproliferative activity against human SN12C cells after 48 hrs by sulforhodamine B assay; method in brief: as §1
HOP-92 = experiment: Antiproliferative activity against human HOP92 cells after 48 hrs by sulforhodamine B assay; conditions: HOP-92, 48 h; method in brief: as §1
SF-295 = experiment: Antiproliferative activity against human SF295 cells after 48 hrs by sulforhodamine B assay; conditions: SF-295, 48 h; method in brief: as §1
SNB-19 = experiment: Antiproliferative activity against human SNB19 cells after 48 hrs by sulforhodamine B assay; conditions: SNB-19, 48 h; method in brief: as §1
COLO 205 = experiment: Antiproliferative activity against human COLO205 cells after 48 hrs by sulforhodamine B assay; conditions: COLO 205, 48 h; method in brief: as §1
SF-539 = experiment: Antiproliferative activity against human SF539 cells after 48 hrs by sulforhodamine B assay; conditions: SF-539, 48 h; method in brief: as §1
M14 = experiment: Antiproliferative activity against human M14 cells after 48 hrs by sulforhodamine B assay; conditions: M14, 48 h; method in brief: as §1
HL-60 = experiment: Antiproliferative activity against human HL60 (TB) cells after 48 hrs by sulforhodamine B assay; conditions: HL-60, 48 h
Method in brief: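 NCI 60-cell panel protocol: cells in RPMI 1640 with 5% FBS and 2 mM L-glutamine, plated 24 h at 37 °C/5% CO2 before dosing. Compounds dissolved in DMSO and tested at five concentrations (10-fold or ½ log serial dilutions) for 48 h. Suspension cells fixed with 80% TCA (final 16%), SRB stained, absorbance at 515 nm. GI50 derived from time-zero-corrected growth.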

MDA-MB-435 = experiment: Antiproliferative activity against human MDA-MB-435 cells after 48 hrs by sulforhodamine B assay; conditions: MDA-MB-435, 48 h; method in brief: as §1
MDA-MB-231 = experiment: Antiproliferative activity against human MDA-MB-231 cells after 48 hrs by sulforhodamine B assay; conditions: MDA-MB-231, 48 h; method in brief: as §1
OVCAR-8 = experiment: Antiproliferative activity against human OVCAR8 cells after 48 hrs by sulforhodamine B assay; conditions: OVCAR-8, 48 h; method in brief: as §1
SK-OV-3 = experiment: Antiproliferative activity against human SKOV3 cells after 48 hrs by sulforhodamine B assay; conditions: SK-OV-3, 48 h; method in brief: as §1
RXF 393 = experiment: Antiproliferative activity against human RXF393 cells after 48 hrs by sulforhodamine B assay; conditions: RXF 393, 48 h; method in brief: as §1
UO-31 = experiment: Antiproliferative activity against human UO31 cells after 48 hrs by sulforhodamine B assay; conditions: UO-31, 48 h; method in brief: as §2
KM12 = experiment: Antiproliferative activity against human KM12 cells after 48 hrs by sulforhodamine B assay; conditions: KM12, 48 h; method in brief: as §1
NCI-H23 = experiment: Antiproliferative activity against human NCI-H23 cells after 48 hrs by sulforhodamine B assay; conditions: NCI-H23, 48 h; method in brief: as §1
NCI-H226 = experiment: Antiproliferative activity against human NCI-H226 cells after 48 hrs by sulforhodamine B assay; conditions: NCI-H226, 48 h; method in brief: as §1
[1] = Antiproliferative activity against human Hs 578T cells after 48 hrs by sulforhodamine B assay; method in brief: as §1
CCRF-CEM = experiment: Antiproliferative activity against human CCRF-CEM cells after 48 hrs by sulforhodamine B assay; method in brief: as §1
NCI-H522 = experiment: Antiproliferative activity against human NCI-H522 cells after 48 hrs by sulforhodamine B assay; conditions: NCI-H522, 48 h; method in brief: as §1
A498 = experiment: Antiproliferative activity against human A498 cells after 48 hrs by sulforhodamine B assay; conditions: A498, 48 h; method in brief: as §1
UACC-62 = experiment: Antiproliferative activity against human UACC62 cells after 48 hrs by sulforhodamine B assay; conditions: UACC-62, 48 h; method in brief: as §2
[2] = Antiproliferative activity against human HCC2998 cells after 48 hrs by sulforhodamine B assay; conditions: HCC 2998, 48 h; method in brief: as §1
[3] = read-out: pLC50 (the source's name) (converted)

In the case of `O=C(CCCn1c(=O)c2sc3ncccc3c2n2nnc(-c3ccccc3)c12)NCCc1c[nH]cn1`, the GI50 (HOP-62) is reported as 16.6 µM, the LC50 (HOP-62) is reported as 61.7 µM and the TGI (HOP-62; read-out: pTGI (converted)) is reported as 31.6 µM. For the same molecule, the GI50 (TK-10) was 13.5 µM, the LC50 (TK-10) was 57.5 µM and the TGI (TK-10; read-out: pTGI (converted)) was 28.2 µM. The GI50 (PC-3) was 11 µM, the LC50 (PC-3) was > 100 µM and the TGI (PC-3; read-out: pTGI (converted)) was > 100 µM. The GI50 (K562) was 0.309 µM, the LC50 (concentration killing 50% of cells) (K562) was > 100 µM and the TGI (K562; read-out: pTGI (converted)) was 15.5 µM. It also gave a GI50 (SN12C) of 0.331 µM, an LC50 (SN12C) of 41.7 µM and a TGI (SN12C; read-out: pTGI (converted)) of 13.5 µM. The GI50 (HOP-92) was 17 µM, the CC50 (HOP-92; [3]) was 91.2 µM and the TGI (HOP-92; read-out: pTGI (converted)) was 39.8 µM. It also gave a GI50 (SF-295) of 1.74 µM, an LC50 (SF-295) of 53.7 µM and a TGI (SF-295; read-out: pTGI (converted)) of 16.2 µM. The GI50 (SNB-19) was 10.7 µM, the LC50 (SNB-19) was > 100 µM and the TGI (SNB-19; read-out: pTGI (converted)) was 33.9 µM. It also gave a GI50 (COLO 205) of 6.31 µM, an LC50 (COLO 205) of 58.9 µM and a TGI (COLO 205; read-out: pTGI (converted)) of 23.4 µM. For the same molecule, the GI50 (SF-539) was 0.316 µM, the LC50 (SF-539) was 53.7 µM and the TGI (SF-539; read-out: pTGI (converted)) was 14.8 µM. For the same molecule, the GI50 (M14) was 3.47 µM, the LC50 (M14) was 50.1 µM and the TGI (M14; read-out: pTGI (converted)) was 19.5 µM. It also gave a GI50 (HL-60) of 1.41 µM, a CC50 (HL-60; [3]) of 50.1 µM and a TGI (HL-60; read-out: pTGI (converted)) of 4.79 µM. For the same molecule, the GI50 (MDA-MB-435) was 0.49 µM, the LC50 (MDA-MB-435) was > 100 µM and the TGI (MDA-MB-435; read-out: pTGI (converted)) was 20.4 µM. For the same molecule, the GI50 (MDA-MB-231) was 17.8 µM, the LC50 (MDA-MB-231) was 67.6 µM and the TGI (MDA-MB-231; read-out: pTGI (converted)) was 34.7 µM. For the same molecule, the GI50 (OVCAR-8) was 0.0955 µM, the LC50 (OVCAR-8) was 67.6 µM and the TGI (OVCAR-8; read-out: pTGI (converted)) was 17.4 µM. It also gave a GI50 (SK-OV-3) of 14.5 µM, an LC50 (SK-OV-3) of 53.7 µM and a TGI (SK-OV-3; read-out: pTGI (converted)) of 27.5 µM. It also gave a GI50 (RXF 393) of 14.8 µM, an LC50 (RXF 393) of 77.6 µM and a TGI (RXF 393; read-out: pTGI (converted)) of 33.9 µM. For the same molecule, the GI50 (UO-31) was 11.7 µM, the LC50 (UO-31) was 60.3 µM and the TGI (UO-31; read-out: pTGI (converted)) was 26.9 µM. For the same molecule, the GI50 (KM12) was 1.91 µM, the LC50 (KM12) was 83.2 µM and the TGI (KM12; read-out: pTGI (converted)) was 24 µM. The GI50 (NCI-H23) was 14.5 µM, the LC50 (NCI-H23) was 70.8 µM and the TGI (NCI-H23; read-out: pTGI (converted)) was 32.4 µM. It also gave a GI50 (NCI-H226) of 11.7 µM, an LC50 (NCI-H226) of 74.1 µM and a TGI (NCI-H226; read-out: pTGI (converted)) of 29.5 µM. For the same molecule, the GI50 [1] was 11.2 µM, the LC50 [1] was 87.1 µM and the TGI ([1]; read-out: pTGI (converted)) was 31.6 µM. The GI50 (CCRF-CEM) was 0.224 µM, the LC50 (CCRF-CEM) was > 100 µM and the TGI (CCRF-CEM; read-out: pTGI (converted)) was 4.47 µM. For the same molecule, the GI50 (NCI-H522) was 2.95 µM, the LC50 (NCI-H522) was 60.3 µM and the TGI (NCI-H522; read-out: pTGI (converted)) was 22.9 µM. It also gave a GI50 (A498) of 6.76 µM, an LC50 (A498) of 53.7 µM and a TGI (A498; read-out: pTGI (converted)) of 22.4 µM. For the same molecule, the GI50 (UACC-62) was 15.8 µM, the LC50 (concentration killing 50% of cells) (UACC-62) was 57.5 µM and the TGI (UACC-62; read-out: pTGI (converted)) was 30.2 µM. The GI50 [2] was 2.04 µM, the LC50 [2] was > 100 µM and the TGI ([2]; read-out: pTGI (converted)) was 30.2 µM.
